The test system of test [1] is Rattus norvegicus. In words: Neurite length after administration (1 uM) in rat cortical neurons. The class given is functional. Summed up:
(§1)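 E18 Sprague-Dawley rat fetal cortical neurons were plated at 5000 cells/cm² on poly-L-lysine in DMEM with 10% FBS and penicillin/streptomycin for 24 h. They were then switched to serum-free Neurobasal with 2% B27 containing the sample, with 0.5% ethanol as vehicle control. Cells were fixed in PFA and stained with anti-MAP2 (1:1000, overnight, 4 °C) and peroxidase/DAB. Primary process length was averaged over 100 random neurons.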

Test [2] deals with Rattus norvegicus. Description: Neurite length after administration (0.1 uM) in rat cortical neurons. The class given is functional. A digest of the protocol:
as §1

The results in this text go back to ChEMBL document CHEMBL1146744, “Efficient synthesis and structure-activity relationship of honokiol, a neurotrophic biphenyl-type neolignan” (2004).

In the case of `CCCc1ccc(O)c(-c2ccc(O)c(CCC)c2)c1`, the Activity in the test on Rattus norvegicus [1] is 102 µm; in the test on Rattus norvegicus [2], 101 µm.

On to `C=CCc1ccc(O)c(-c2ccc(O)c(CCC)c2)c1`, for which the Activity in the test with Rattus norvegicus [1] stood at 150 µm; with Rattus norvegicus [2], 128 µm.

`C=CCc1cc(-c2cc(CCC)ccc2O)ccc1O`: the values for the Activity with Rattus norvegicus [1] and in the test with Rattus norvegicus [2] were 120 µm and 103 µm, respectively.

For the molecule `C=CCc1ccc(O)c(-c2ccc(OC)c(CC=C)c2)c1` [METHYLHONOKIOL], the Activity in the test with Rattus norvegicus [1] was 114 µm; with Rattus norvegicus [2], 113 µm.

As to `C=CCc1ccc(OC)c(-c2ccc(O)c(CC=C)c2)c1`, the Activity is 123 µm with Rattus norvegicus [1] and 133 µm in the test with Rattus norvegicus [2].

As to `C=CCc1ccc(OC)c(-c2ccc(OC)c(CC=C)c2)c1`, the Activity in the test with Rattus norvegicus [1] came to 111 µm; with Rattus norvegicus [2], 112 µm.

As for `C=CCc1ccc(O)c(-c2ccc(O)c(CC=C)c2)c1` [HONOKIOL], the results for the Activity with Rattus norvegicus [1] and in the test with Rattus norvegicus [2] were 142 µm and 139 µm, respectively.
